Measured values as given in publication PMC4152390 (Neuropharmacology, 2014).

Tests used:
DAT = DAT (Rattus norvegicus, UniProt P23977); experiment: [3H]dopamine uptake inhibition in rat brain synaptosomes; type: biochemical; conditions: selectivity from uptake IC50 values at DAT and SERT
How it was run: (§1)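 Synaptosomes came from male Sprague-Dawley rats: striatum for DAT, and whole brain minus striatum and cerebellum for NET and SERT. Uptake ran in pH 7.4 Krebs-phosphate buffer (pargyline, BSA, ascorbate) with test compound, [3H]dopamine, [3H]norepinephrine or 5 nM [3H]serotonin, and unlabeled blockers of competing transporters. It was stopped by filtration and counted by scintillation.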

NET = NET (Rattus norvegicus, UniProt Q63380); experiment: [3H]norepinephrine uptake inhibition in rat brain synaptosomes; type: biochemical; conditions: read-out: [3H]Norepinephrine uptake, IC50 at NET; rat brain synaptosomes (whole brain minus striatum and cerebellum); 10 nM [3H]norepinephrine; mean±SD, n=3
NET, sequence (Q63380 1-617): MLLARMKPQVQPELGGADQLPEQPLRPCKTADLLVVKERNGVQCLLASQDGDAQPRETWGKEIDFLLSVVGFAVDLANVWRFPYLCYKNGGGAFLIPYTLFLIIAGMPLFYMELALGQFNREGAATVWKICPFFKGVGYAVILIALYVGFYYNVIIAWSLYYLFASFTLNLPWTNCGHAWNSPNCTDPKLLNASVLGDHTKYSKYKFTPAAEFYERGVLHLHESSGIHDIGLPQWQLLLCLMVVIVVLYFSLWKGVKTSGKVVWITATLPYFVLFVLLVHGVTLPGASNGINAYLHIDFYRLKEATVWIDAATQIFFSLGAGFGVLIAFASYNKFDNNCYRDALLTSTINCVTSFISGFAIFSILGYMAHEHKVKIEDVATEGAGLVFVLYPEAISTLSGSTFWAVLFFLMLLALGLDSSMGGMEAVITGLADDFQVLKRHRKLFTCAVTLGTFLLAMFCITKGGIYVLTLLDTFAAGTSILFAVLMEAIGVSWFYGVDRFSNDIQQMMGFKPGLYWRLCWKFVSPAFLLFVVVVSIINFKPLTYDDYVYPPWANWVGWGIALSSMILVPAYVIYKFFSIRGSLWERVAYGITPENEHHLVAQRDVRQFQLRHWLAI
How it was run: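 Rats killed by CO2; synaptosomes from whole brain minus striatum and cerebellum. Unlabeled blockers were added to prevent uptake by competing transporters. Tissue was added to Krebs-phosphate buffer (pH 7.4; 0.05 mM pargyline, 1 mg/mL BSA and ascorbic acid) containing test compound and [3H]norepinephrine. Rapid GF/B filtration, scintillation counting, % control uptake.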

ICR mice [1] = experiment: Locomotor activity; type: in vivo, mouse; conditions: for Doses producing significant increases in beam breaks compared to saline for the duration of the session (all time points): i.p., 10-min bins of 60-min session
How it was run: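 Male ICR mice got a single i.p. dose of test compound or saline (sterile saline vehicle, 10 ml/kg), n=8 per dose and n=16 for saline. Each was placed at once into a clear open-field chamber (47×25.5×22 cm) for a 60-min blinded session. Beam breaks were counted per 10-min bin and analysed by mixed-model ANOVA (time within, dose between), with p<0.05.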

SERT = SERT (Rattus norvegicus, UniProt P31652); experiment: [3H]serotonin uptake inhibition in rat brain synaptosomes; type: biochemical; conditions: for IC50: read-out: [3H]Serotonin uptake, IC50 at SERT, rat brain synaptosomes (whole brain minus striatum and cerebellum), 5 nM [3H]serotonin, mean±SD, n=3
SERT, sequence (P31652 whole entry): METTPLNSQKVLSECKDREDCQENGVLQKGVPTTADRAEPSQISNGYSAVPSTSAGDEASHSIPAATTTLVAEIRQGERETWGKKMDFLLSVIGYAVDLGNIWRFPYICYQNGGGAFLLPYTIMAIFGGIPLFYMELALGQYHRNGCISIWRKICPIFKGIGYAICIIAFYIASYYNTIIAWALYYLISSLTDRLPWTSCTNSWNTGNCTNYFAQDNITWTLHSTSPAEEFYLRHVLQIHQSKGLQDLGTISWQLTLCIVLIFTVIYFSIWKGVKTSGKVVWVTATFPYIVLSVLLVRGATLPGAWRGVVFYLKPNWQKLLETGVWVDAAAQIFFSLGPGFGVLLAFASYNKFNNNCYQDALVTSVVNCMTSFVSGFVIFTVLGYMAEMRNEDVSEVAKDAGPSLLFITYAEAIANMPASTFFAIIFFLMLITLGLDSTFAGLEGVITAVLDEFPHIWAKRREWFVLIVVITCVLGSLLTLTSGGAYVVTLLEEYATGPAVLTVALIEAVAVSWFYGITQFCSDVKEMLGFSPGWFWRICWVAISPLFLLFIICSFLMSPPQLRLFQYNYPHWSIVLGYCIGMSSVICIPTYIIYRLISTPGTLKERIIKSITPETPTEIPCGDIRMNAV
How it was run: as §1

ICR mice [2] = experiment: Functional observational battery; type: in vivo, mouse; conditions: i.p., 15 min post-injection, p<0.0033
How it was run: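 Male ICR mice (n=8 per group; a single saline group of n=16) got one i.p. dose of test compound in sterile saline (10 ml/kg). A modified EPA functional observational battery was scored 15 min post-injection by a blinded technician in weeks 2–3. Each measure was analysed by Kruskal–Wallis ANOVA by ranks, corrected for ties, with corrected alpha p<0.0033.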

DAT, NET and SERT = conditions: ref Baumann et al., 2013b; cited from earlier work
ICR mice [3] = experiment: Locomotor activity with SCH23390 antagonist pretreatment; type: in vivo, mouse; conditions: SCH23390 0.03 mg/kg s.c., 60 min session
How it was run: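 In weeks 5 and 7, ICR mice got SCH23390 (0.03 mg/kg) or saline s.c. 30 min before an i.p. challenge with test compound or saline. Groups given the highest FOB dose were excluded, and the vehicle group was split between pretreatments. Total beam breaks were analysed by two-way ANOVA (dose × pretreatment).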

DAT, sequence (P23977 whole entry): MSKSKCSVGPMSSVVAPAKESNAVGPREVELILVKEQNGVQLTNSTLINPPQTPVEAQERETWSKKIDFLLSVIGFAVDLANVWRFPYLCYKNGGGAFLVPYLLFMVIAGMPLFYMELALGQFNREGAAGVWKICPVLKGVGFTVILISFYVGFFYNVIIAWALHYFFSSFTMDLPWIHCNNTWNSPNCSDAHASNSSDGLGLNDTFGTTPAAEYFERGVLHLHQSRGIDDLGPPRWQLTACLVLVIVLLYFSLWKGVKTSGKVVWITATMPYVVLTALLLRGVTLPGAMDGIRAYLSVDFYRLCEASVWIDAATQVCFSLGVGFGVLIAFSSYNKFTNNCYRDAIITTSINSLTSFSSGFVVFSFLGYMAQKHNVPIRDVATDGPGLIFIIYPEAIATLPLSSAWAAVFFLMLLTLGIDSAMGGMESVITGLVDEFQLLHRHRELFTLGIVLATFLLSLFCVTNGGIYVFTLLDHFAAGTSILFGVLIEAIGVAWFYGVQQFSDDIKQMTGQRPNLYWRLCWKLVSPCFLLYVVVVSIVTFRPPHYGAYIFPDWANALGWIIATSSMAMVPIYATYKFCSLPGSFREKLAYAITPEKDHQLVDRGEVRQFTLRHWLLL

Compound	DAT/SERT ratio (DAT)	IC50 (NET)	Time from session start with significantly increased beam breaks (ICR mice [1]; 3.0 mg/kg i.p., 60-min session)	Doses producing significant increases in beam breaks compared to saline for the duration of the session (all time points) (ICR mice [1])	IC50 (SERT)	Postinjection interval with significantly increased beam breaks (ICR mice [1]; 1.0 mg/kg i.p., 60-min session)	Grooming: direction of difference from saline and doses at which significant (ICR mice [2])	Time from session start with significantly increased beam breaks (ICR mice [1]; 10.0 mg/kg i.p., 60-min session)	Activity in the release assay (DAT, NET and SERT)	fold weaker at blocking uptake of serotonin than catecholamine uptake (SERT; SERT versus DAT and NET uptake IC50)	Effect of SCH23390 plus saline on activity compared to saline/saline group (ICR mice [3])
CCC(C(=O)c1ccccc1)N1CCCC1 (stereo not drawn) [α-PBP, α-pyrrolidinobutiophenone]	>159	91.5 ± 12.8 nM	40 min	10.0 mg/kg	> 10000 nM						
CCCC(C(=O)c1ccccc1)N1CCCC1 (stereo not drawn) [α-PVP, α-pyrrolidinovalerophenone]	>781	14.2 ± 1.2 nM		3.0 to 10.0 mg/kg	> 10000 nM	20 to 50 min					
CC(C(=O)c1ccccc1)N1CCCC1 (stereo not drawn) [α-PPP, α-pyrrolidinopropiophenone]	>51	445 ± 39.2 nM		30.0 mg/kg	> 10000 nM		30 mg/kg	50 min			
CCCC(C(=O)c1ccc2c(c1)OCO2)N1CCCC1 (centres unmarked) [MDPV, 3,4-methylenedioxypyrovalerone]	806	25.9 ± 5.6 nM		1.0 to 3.0 mg/kg	3300 ± 485 nM				not active	more than 100 fold	
CN1CCc2cc(Cl)c(O)cc2[C@@H](c2ccccc2)C1 [SCH23390]											did not significantly affect activity
